Bioassay records as filed in PubChem BioAssay.
The list is not random: actives were taken first. Their share in the collection is about 1.7%.
Hck-Nef inh: human Hck-Nef kinase inhibition. Recombinant Hck-YEEI plus Nef, Z-Lyte FRET kinase assay. P08631. 220,000 compounds, 0.68% hits. inhibition, % at 20 µM;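 active = Hck-Nef kinase inhibition above about 50%, limit read from the data; inactive = inhibition below that limit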;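 also: 0% = DMSO with Hck plus Nef and 100% = Hck alone without Nef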
Runt-SMMHC FRET: blocks binding of human RUNX1 Runt domain to CBFb-SMMHC; Q01196+Q13951; Cerulean-Runt/Venus-CBFb-SMMHC FRET ratio 530/480, 1 h; inhibition, % at 20 µM; 220,000 compounds, 0.74% hits;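 active = mean inhibition across duplicate retests at 20 µM reaching about 50%, limit read from the data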;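 also: 0% = DMSO wells and 100% = wells with excess untagged CBFb-SMMHC; inhibitors lower the FRET ratio by blocking Runt binding to CBFb-SMMHC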
Target sequence (Q01196 whole entry, looked up, the tested form may be a part): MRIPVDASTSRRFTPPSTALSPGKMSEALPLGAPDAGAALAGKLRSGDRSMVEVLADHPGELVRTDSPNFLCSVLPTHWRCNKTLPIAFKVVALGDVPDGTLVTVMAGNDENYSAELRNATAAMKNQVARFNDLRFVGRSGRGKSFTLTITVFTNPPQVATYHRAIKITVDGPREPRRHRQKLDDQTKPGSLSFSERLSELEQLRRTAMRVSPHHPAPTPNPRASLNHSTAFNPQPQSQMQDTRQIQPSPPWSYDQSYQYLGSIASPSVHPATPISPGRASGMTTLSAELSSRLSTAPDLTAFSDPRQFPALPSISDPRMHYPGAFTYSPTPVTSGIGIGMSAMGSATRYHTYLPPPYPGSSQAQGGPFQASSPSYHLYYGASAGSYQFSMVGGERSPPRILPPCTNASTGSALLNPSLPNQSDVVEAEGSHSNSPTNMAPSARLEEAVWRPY
Target sequence (Q13951 whole entry, looked up, the tested form may be a part): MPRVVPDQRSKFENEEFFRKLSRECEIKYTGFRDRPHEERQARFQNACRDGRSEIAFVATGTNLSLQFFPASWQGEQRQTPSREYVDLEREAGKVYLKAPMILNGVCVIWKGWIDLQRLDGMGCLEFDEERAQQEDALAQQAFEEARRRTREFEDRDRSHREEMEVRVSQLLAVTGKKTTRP
Runt-CBFb FRET: blocks binding of human RUNX1 Runt domain to CBFb | Q01196+Q13951 | Cerulean-Runt/Venus-CBFb FRET ratio 530/480, 1 h | inhibition, % at 20 µM | 220,000 compounds, 0.46% hits;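 active = inhibition over about 50% at 20 µM in the single-dose screen, limit read from the data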;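 also: 0% = DMSO wells and 100% = excess unlabeled CBFb competitor control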
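test system = Cerulean-Runt domain fusion protein, energy donor | probe or stimulus = Venus-CBFb binding partner, 100 nM | incubation = two 1 h room-temperature incubations shielded from light | detection = fluorescence energy transfer, 422 nm excitation, 530/480 nm emission | measure = loss of energy transfer signal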
RanGTP-Impb inh: inhibitors of RanGTP-importin-beta interaction, primary screen, biochemical, FRET, CFP-Ran, YFP-importin-beta, homogeneous | 300,000 compounds, 1.1% hits | inhibition, % (concentration not given with the values) | AID 2216 | cell-free CFP-Ran/YFP-importin-beta FRET ratio;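 active = more than half of the replicate wells show a fall in the fluorescence ratio signal beyond about 16%, limit read from the data, passing the limit was not always enough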;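 also: 0% = DMSO wells and 100% = Ran loaded with GDP instead of GTP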
RUNX1 CBFb TR: Runt-CBFb binding inhibition; inhibition, % at 20 µM; 480 compounds, 20% hits; TR-FRET RUNX1 Runt domain-CBFb binding; shares compounds with Runt-CBFb FRET; AID 1502; in the data active = inhibition above about 40%
YIC counter: counter-screen for RanGTP-importin-beta inhibitors: YIC FRET probe; shares compounds with RanGTP-Impb inh; Purified YIC probe, intramolecular FRET ratio YFP/CFP; IC50, µM; 1,000 compounds, 40% hits; AID 435026;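 active = fitted half-maximal inhibitory concentration no more than tenfold above the top dose tested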
The depositor's hits bear a star; ? = inconclusive; · = no result shown.

SMILES	Hck-Nef inh	Runt-SMMHC FRET	Runt-CBFb FRET	RanGTP-Impb inh	YIC counter	others
CCCN(CC1CC1)S(=O)(=O)c1ccc(-n2cnnn2)c(OC)c1	3.5	-4.6	2.2	5.5	·
CCOC(=O)c1ccc(N2C(=O)c3n[nH]c(-c4ccco4)c3C2c2ccc([N+](=O)[O-])cc2)cc1 (centres undefined)	-1.8	8.3	68.0*	6.6	·	RUNX1 CBFb TR=29.6
CC(C)CCNC(=O)C(c1ccco1)N(Cc1ccc(F)cc1)C(=O)c1snc(C(N)=O)c1N (centres undefined)	5.5	-0.5	-1.8	28.7*	>50
O=C(NNc1c2ccccc2nc2ccccc12)C12CC3CC(CC(C3)C1)C2	22.9	8.8	10.8	24.3*	>50
N#C/C(=C/c1ccc(N2CCOCC2)o1)C(=O)Nc1ccccc1	8.1	-70.2	13.4	31.3*	14.9*
CC(C)NC(=O)/C(C#N)=C/c1ccc(N(C)C)o1	13.2	-20.3	-9.1	40.8*	6.38*
CC(C)Cn1c(=O)[nH]c(=O)c2c(C(F)(F)F)cc(-c3ccccc3)nc21	19.5	-1.4	-2.2	-3.6	·
CC(C)Cc1nnc(NC(=O)Cc2cccs2)s1	35.6	-4.9	2.1	25.5*	·
O=C(CSc1nc2ccccc2c2c1CCCC2)N1CCOCC1	·	·	·	-0.6	·
Cc1ccc(S(=O)(=O)N2CN(CC3CCCO3)c3nc4ccccc4nc32)cc1 (centres undefined)	·	·	·	0.8	·
CC(C)CN(Cc1c(O)ccc2ccccc12)CC(C)C	-4.3	-2.1	8.2	20.2*	>50
O=C(CCCO)NNc1c2ccccc2nc2ccccc12	22.9	17.4	13.5	24.8*	>50
Nn1cnc2c(c1=O)C1(CCCCC1)Cc1ccccc1-2	3.0	-4.0	-2.2	26.0*	·
Cc1ccc(S(=O)(=O)N(C)C)cc1NC(=O)C1CCCN(C(=O)c2ccc(Cl)cc2)C1 (centres undefined)	·	·	·	-0.7	·
Cn1c(=O)c2c(nc(SCC(=O)NCc3ccc4c(c3)OCO4)n2Cc2ccc(Cl)cc2)n(C)c1=O	8.1	-1.8	-0.3	3.5	·
Nc1ncnc(Sc2ncccn2)c1[N+](=O)[O-]	15.4	10.1	62.3*	-0.1	·	RUNX1 CBFb TR=1.2
Cc1ccc(-c2nnn(CC(=O)N(c3ccccc3)C(C(=O)NCC3CCCO3)c3ccc(Cl)cc3)n2)cc1 (centres undefined)	0.7	1.3	-4.1	21.4*	>50
CCN(CC)Cc1c(O)c(Cl)cc2c(C)c(C)c(=O)oc12	77.3*	90.7*	83.0*	20.3*	30*	RUNX1 CBFb TR=-202.4
CC(=O)Oc1cc2oc(=O)cc(C)c2cc1OC(C)=O	68.2*	41.9	81.0*	30.2*	44.8*
CN(C)CC(C)(C)CNC(=O)c1cc(=O)c2ccccc2o1	3.2	-1.2	2.5	-0.2	·
Cc1nc2ccccc2c(=O)n1Cc1ccco1	1.8	-2.8	1.1	-9.3	·
Cc1sc2ncn(CC(=O)NCCCC(=O)N3CCN(Cc4ccc5c(c4)OCO5)CC3)c(=O)c2c1C	-11.7	0.5	-1.2	27.7*	>50
O=Cc1ccc(O)cc1O	·	·	·	4.7	·
COc1ccccc1N1C(=O)C2CC(C)=C(C)CC2C1=O (centres undefined)	1.5	0.1	-1.3	-3.3	·
CCOC(=O)C/C(=N\Nc1ncnc2ccccc12)c1ccccc1	·	·	·	23.1*	>50
SMILES	Hck-Nef inh	Runt-SMMHC FRET	Runt-CBFb FRET	RanGTP-Impb inh	YIC counter	others
COc1ccc(-c2nc3c(c(=O)c4ccccc4n3C)c(=O)n2Cc2ccccc2)cc1	1.4	3.8	53.3*	-1.5	·	RUNX1 CBFb TR=60.6*
CC1NC(=S)N(C2CCCCC2)C1=O (centres undefined)	25.1	-0.5	-17.9	0.5	·
Fc1ccc(N/N=C/C=C/c2ccccc2)c(F)c1	3.0	1.3	1.2	20.0*	>50
FC(F)Oc1ccccc1/C=N/n1cnc2ccccc21	21.7	-1.9	-4.9	10.8	·
C=CCN1C(=O)/C(=C\c2ccc(OC(=O)c3ccco3)c(OC)c2)SC1=S	-31.5	-7.8	-4.8	18.7*	>50
COc1ccc(-n2c(=S)[nH]c3cc(C(=O)NCc4ccco4)ccc3c2=O)cc1OC	4.8	-7.7	-0.9	1.5	·
N#Cc1ccc(/C=C(\C(=O)C(=O)O)c2ccc3ccccc3n2)cc1	32.1	63.8*	29.5	20.4*	12.4*
Cc1nc2scc(C)n2c(=O)c1S(=O)(=O)Nc1ccc(OC(F)(F)F)cc1	·	·	·	3.8	·
CC1CN(Cc2c(O)ccc3c2oc(=O)c2ccccc23)CC(C)O1 (centres undefined)	24.0	-4.0	1.6	2.1	·
Cc1sc(NC(=O)c2oc3ccccc3c2C)c(C#N)c1C	7.3	-0.7	3.3	25.2*	>50
Cc1cccc(Oc2nc(-c3cccc([N+](=O)[O-])c3)nc3ccccc23)c1C	-0.9	1.5	2.3	20.7*	>50
COc1ccc(OC)c(S(=O)(=O)n2ccnc2C)c1	0.2	3.4	0.5	27.0*	>50
COc1ccc(C(=O)N2CCCC(C(=O)N3CCN(c4ccccc4)CC3)C2)cc1 (centres undefined)	20.4	4.2	1.1	3.0	·
O=c1[nH]c(Nc2ccccn2)cc2ccccc12	·	·	·	37.7*	>50
CC(=Nc1ccccc1O)c1sc2ccccc2c1O	21.4	-94.0	-33.6	?	·
N#C/C(=C\c1ccc(N2CCOCC2)o1)C(=O)NC1CCCCC1	-1.7	10.0	3.7	31.3*	3.85*
COc1ccccc1C(=O)COC(=O)CN1C(=O)NC2(CCCC2)C1=O	·	·	·	4.8	·
CC1CC(C)CN(c2cc(=O)n(Cc3ccc(F)cc3)c(=O)[nH]2)C1 (centres undefined)	0.4	-2.0	-0.3	60.5*	>50
O=C(NNC(=S)NC(=O)c1ccccc1[N+](=O)[O-])c1ccccc1O	22.8	1.3	4.1	19.1*	>50
COc1cc(S(=O)(=O)NCCCN2CCOCC2)ccc1Cl	-2.3	2.9	1.2	17.4*	>50
CC1CCCN(C(=O)CCS(=O)(=O)c2ccc3c(c2)NC(=O)C(C)S3)C1 (centres undefined)	·	·	·	-1.3	·
CCOc1ccc(NC(=O)CSCc2cnn(-c3ccccc3)c2-n2cccc2)cc1	-1.6	2.1	0.8	1.9	·
Cn1ccnc1C(=O)c1cc(SCC(=O)NCc2ccccc2)nc2ccccc12	-1.1	-1.2	1.9	-1.5	·
CCOC(=O)c1ccc(-c2ccc3c(=O)c4ccccc4n(C)c3c2)cc1F	·	·	·	43.7*	1.29*
Cc1cc(C)c(OCC(O)CN2CCN(c3ccccn3)CC2)c(C)c1 (centres undefined)	-4.2	0.2	-0.6	0.3	·
Cc1ccc2cc(C#N)c(N3CCCN(C(=S)NCCCN(C)C)CC3)nc2c1	·	·	·	18.9*	25.1*
COc1ccc(-c2cc(C(F)(F)F)n3nc(N)nc3n2)cc1	38.0	58.9*	26.5	27.0*	20.7*
